We go through one compound from paper PMC8985159 (RSC Chemical Biology, 2022).

One may read the IC50 as the midpoint of a concentration-inhibition curve. One may read the GI50 as the concentration that inhibits growth by half. Higher therefore signals less potent growth inhibition.

Molecules are shown by their SMILES.

One series concerns the target T1, Sirt1_134-747 (Homo sapiens, UniProt Q96EB6).
T1 sequence (Q96EB6 134-747): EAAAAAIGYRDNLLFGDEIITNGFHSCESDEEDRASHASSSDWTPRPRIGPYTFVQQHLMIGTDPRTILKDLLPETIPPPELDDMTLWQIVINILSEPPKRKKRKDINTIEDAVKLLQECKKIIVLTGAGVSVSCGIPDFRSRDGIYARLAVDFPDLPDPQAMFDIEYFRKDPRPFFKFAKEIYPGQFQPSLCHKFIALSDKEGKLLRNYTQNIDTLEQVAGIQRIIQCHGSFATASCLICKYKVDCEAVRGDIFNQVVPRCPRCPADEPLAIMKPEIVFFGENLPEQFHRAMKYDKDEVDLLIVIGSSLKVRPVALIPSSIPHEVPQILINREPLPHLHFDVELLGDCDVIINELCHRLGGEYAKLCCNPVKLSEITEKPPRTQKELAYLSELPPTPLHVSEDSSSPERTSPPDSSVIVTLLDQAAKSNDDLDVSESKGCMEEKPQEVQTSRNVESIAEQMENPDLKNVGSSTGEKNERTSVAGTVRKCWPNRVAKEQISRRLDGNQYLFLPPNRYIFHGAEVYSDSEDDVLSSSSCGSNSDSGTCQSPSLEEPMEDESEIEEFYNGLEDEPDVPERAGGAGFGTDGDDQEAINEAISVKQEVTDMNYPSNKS
As to the kind of experiment: Sirtuin deacetylation activity assay. Type of series: biochemical.

Series [1] has as its target T2, Sirt2_56-356 (Homo sapiens, UniProt Q8IXJ6).
T2 sequence (Q8IXJ6 56-356): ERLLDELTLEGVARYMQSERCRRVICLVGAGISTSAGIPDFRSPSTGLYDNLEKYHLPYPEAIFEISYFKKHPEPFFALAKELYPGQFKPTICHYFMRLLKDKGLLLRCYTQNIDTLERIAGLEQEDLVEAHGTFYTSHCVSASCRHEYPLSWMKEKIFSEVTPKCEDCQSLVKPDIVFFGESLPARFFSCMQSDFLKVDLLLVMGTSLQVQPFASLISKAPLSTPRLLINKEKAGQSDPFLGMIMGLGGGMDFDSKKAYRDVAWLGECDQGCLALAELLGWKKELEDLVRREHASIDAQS
As to the kind of experiment: Sirtuin deacetylation activity assay. Format: biochemical. Conditions: In vitro Sirt2 activity assay IC50, Table 2.

In another series the target is T3, Sirt3_118-395 (Homo sapiens, UniProt Q9NTG7).
T3 sequence (Q9NTG7 118-395): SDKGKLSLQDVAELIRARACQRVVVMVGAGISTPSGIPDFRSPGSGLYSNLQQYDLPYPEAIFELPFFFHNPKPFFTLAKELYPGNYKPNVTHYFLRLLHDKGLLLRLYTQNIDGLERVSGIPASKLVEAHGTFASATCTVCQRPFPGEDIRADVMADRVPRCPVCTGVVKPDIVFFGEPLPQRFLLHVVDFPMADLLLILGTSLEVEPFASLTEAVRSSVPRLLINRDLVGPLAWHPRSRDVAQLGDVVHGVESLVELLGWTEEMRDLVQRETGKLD
As to the kind of experiment: Sirtuin deacetylation activity assay. Format: biochemical.

The next series has as its target human recombinant HDAC1 (Homo sapiens, UniProt Q13547). The series can be described thus: HDAC1 activity assay. Type of series: biochemical. An outline of the steps: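 Enzyme was incubated with serially diluted test compound in DMSO and ZMAL (added from a 126 μM solution) for 90 min at 37 °C. Stop solution (33 μM trichostatin A, 6 mg/mL trypsin) was added, followed by 30 min at 37 °C. Fluorescence read at Ex 390 / Em 460 nm.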

For the next series, the system named is HGC-27 cells. As to the kind of experiment: Cell viability assay. Particulars: Homo sapiens. Type of series: cell-based. Summed up: (§1)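 MTS/PMS (20:1) viability assay. Cells were seeded at 2000 per well with test compound or vehicle (0.5% DMSO final) and incubated 72 or 120 h at 37 °C, 5% CO2. Absorbance was read 2–4 h after reagent addition. Media: HEK293T in DMEM with 10% FBS, 2 mM glutamine and 1% pen-strep; HGC-27 in DMEM:Ham's 12 (1:1) with 5% FCS.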

Series [2] concerns PC-3M-luc cells. As to the kind of experiment: Cell viability assay. Type of series: cell-based, human. Conditions: 3 days vs 5 days.
Another series deals with HEK293T cells. The series can be described thus: Cell viability assay. Format: cell-based. Particulars: Homo sapiens, HEK-293T. An outline of the steps:
as §1

The subject of series [3] is PC-3M-luc cells. The series can be described thus: Colony Forming Unit. Type of series: cell-based, human. An outline of the steps: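 PC-3M-luc cells were grown in RPMI 1640 with 10% FBS, 2 mM glutamine and 1% pen-strep, then seeded at 250 cells per well. After 2–3 h, test compound or vehicle was added (0.5% DMSO final) and plates were incubated 7 days at 37 °C, 5% CO2. Cells were PBS-washed, fixed in 4% PFA for 20 min at RT and stained with 0.01% crystal violet for 30 min. Colonies were then counted.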

Series [4] deals with c-Myc protein levels in PC-3M-luc cells. As to the kind of experiment: Western blot of c-Myc protein levels. Type of series: cell-based, human. Particulars: 24 h.
In series [5] the test system is α-tubulin acetylation in PC-3M-luc cells. The series can be described thus: Acetylation levels of α-tubulin by immunofluorescence. Particulars: 20 μM, 5 hours. Type of series: cell-based, human. An outline of the steps:
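PC-3M-luc cells were plated at 20 000 per well, incubated overnight at 37 °C and 5% CO2, then exposed to 20 μM test compound for 5 h. They were fixed in 4% PFA for 8–10 min at RT and extracted with PBS/0.1% Triton X-100. Blocking used PBS/0.1% Triton/5% FCS. […] Read-out was immunofluorescence microscopy.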

Series [6] relates to KRas4a fatty acylation in HEK293T cells. The series can be described thus: In cell inhibition of SIRT2 defatty-acylation of KRas-4a. Type of series: cell-based, human. Particulars: 25 μM.
The target of series [7] is T2, Sirt2_56-356. The series can be described thus: Fluorescence polarization assay. Type of series: binding. A general note: Polarisation of emitted light reports the rotation of a fluorescent probe.
For series [8], the target named is T4, N-terminally labelled Nluc-Sirt2 fusion protein (Homo sapiens, UniProt Q8IXJ6).
T4 sequence (Q8IXJ6 50-356): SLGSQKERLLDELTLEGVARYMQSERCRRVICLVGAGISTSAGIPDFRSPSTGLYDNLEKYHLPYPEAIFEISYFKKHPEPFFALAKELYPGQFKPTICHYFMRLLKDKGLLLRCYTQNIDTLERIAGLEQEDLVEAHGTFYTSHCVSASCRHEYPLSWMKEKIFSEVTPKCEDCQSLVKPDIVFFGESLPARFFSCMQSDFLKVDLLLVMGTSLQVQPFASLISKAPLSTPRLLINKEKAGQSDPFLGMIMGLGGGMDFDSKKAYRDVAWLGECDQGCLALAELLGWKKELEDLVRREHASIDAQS
The series can be described thus: NanoBRET assay, N-terminal Nluc-Sirt2 fusion in HEK293T cells.

Sequence of human recombinant HDAC1 (Q13547 whole entry): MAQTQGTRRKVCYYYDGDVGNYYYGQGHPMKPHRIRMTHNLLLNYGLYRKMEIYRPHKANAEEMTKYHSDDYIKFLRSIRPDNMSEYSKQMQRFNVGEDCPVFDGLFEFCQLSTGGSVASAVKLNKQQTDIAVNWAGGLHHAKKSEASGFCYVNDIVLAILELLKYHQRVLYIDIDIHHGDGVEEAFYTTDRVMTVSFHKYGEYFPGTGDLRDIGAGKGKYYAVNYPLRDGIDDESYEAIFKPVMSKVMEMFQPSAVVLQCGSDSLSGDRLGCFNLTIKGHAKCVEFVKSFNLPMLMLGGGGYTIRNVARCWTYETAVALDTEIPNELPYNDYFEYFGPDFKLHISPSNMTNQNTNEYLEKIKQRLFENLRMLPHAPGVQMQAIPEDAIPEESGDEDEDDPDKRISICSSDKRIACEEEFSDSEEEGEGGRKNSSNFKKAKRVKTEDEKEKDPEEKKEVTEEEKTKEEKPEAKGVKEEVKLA

`Cc1cc(C)nc(SCC(=O)Nc2ncc(Cc3cccc(OCc4cn(Cc5ccc(OCCN6CCOCC6)cc5)nn4)c3)s2)n1` [Compound 12]: the half-inhibitory concentration (IC50) on Sirt1_134-747 was greater than 100 µM; against Sirt2_56-356 [1], 0.12 ± 0.01 µM; against Sirt3_118-395 it was greater than 100 µM; at human recombinant HDAC1, greater than 100 µM; against Sirt2_56-356 [7] it was 0.07 ± 0.02 µM; in series [8], 0.098 ± 0.004 µM. The 50% growth inhibitory concentration (GI50) with HGC-27 cells came to 8.21 ± 0.59 µM; in the series on HEK293T cells, 7.7 ± 0.71 µM. Further, the “dependence of the effect on cell viability on incubation time” value in the series with PC-3M-luc cells [2] is “higher effects on the cell viability of PC-3M-luc cells could be observed after prolonged incubation time”. Further, in the series on PC-3M-luc cells [3], the “effect on colony formation (in words)” value is “Colony formation was almost completely prevented”. In addition, in [4] (10 μM), the “c-Myc protein levels (in words)” value is “completely absent”. The “concentration dependence of c-Myc levels” value in series [4] is recorded as “reduced in a concentration-dependent manner”. Further, the “acetylation levels of α-tubulin” value in series [5] is “elevated”. The “KRas4a acylation levels (in words)” value in series [6] is given as “increased acylation levels of KRas4a compared to DMSO treated cells”. Further, the “NanoBRET binding in digitonin permeabilized vs untreated cells” value in series [8] (digitonin 50 μg mL−1) was “None of the tested compounds revealed significant differences in the NanoBRET signals between permeabilized (digitonin) and untreated cells”.
